Shown are actives, neighbours in structure and some others; about 3% of the full set was active somewhere.
S1P3 ag: human S1P3 receptor agonists, primary screen, cell-based, primary and confirmation, NFAT-BLA reporter | Sphingosine 1-phosphate receptor 3 (Homo sapiens), Q99500 | S1P3 NFAT-BLA reporter cells, agonism, FRET ratio; relative to 1 µM S1P, basal subtracted | activation, % at 4.5 µM | 60,000 tested, 0.1% active | AID 373, 2006;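 active means activation above the screen-wide mean plus 3 SD, cut at about 4.5% in these data, passing the limit was not always enough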
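material = human S1P3 NFAT-BLA reporter CHO cells | schedule = 4 h compound at 37 °C, 2 h substrate at RT | measured by = fluorescent BLA substrate, ex 405 nm, em 460/535 nm ratio | controls = 1 µM S1P reference | replication = primary once, confirmation triplicate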
5HT1a antag: human 5-HT1a receptor antagonists, primary screen, cell-based, CHO, Ga15 NFAT-bla reporter; CHO 5-HT1a Ga15 NFAT-bla reporter, antagonist mode; inhibition, % at 10 µM; 62,000 tested, 0.68% active; AID 612, 2007;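 active means inhibition above the mean of all tested compounds plus 3 SD, cut at about 43% in these data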;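 further: receptor stimulated by 5-CT agonist at 100 nM near EC80; beta-lactamase reporter measured by ratiometric fluorescence of a cleavable substrate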
Target sequence (P08908 whole entry, looked up): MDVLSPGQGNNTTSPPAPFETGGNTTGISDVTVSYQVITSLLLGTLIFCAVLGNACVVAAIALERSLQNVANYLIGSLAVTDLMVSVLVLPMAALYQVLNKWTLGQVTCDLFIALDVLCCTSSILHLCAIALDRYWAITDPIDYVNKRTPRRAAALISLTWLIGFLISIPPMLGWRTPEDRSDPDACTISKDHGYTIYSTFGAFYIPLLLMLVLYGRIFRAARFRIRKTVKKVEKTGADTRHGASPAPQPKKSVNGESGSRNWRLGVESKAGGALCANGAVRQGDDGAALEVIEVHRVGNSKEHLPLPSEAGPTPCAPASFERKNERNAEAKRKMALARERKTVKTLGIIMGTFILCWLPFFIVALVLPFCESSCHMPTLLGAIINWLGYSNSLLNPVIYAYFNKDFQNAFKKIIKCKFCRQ
5HT1E antag: 5-HT1E receptor antagonists, primary screen, cell-based, HTS. 5-hydroxytryptamine receptor 1E (Homo sapiens), P28566. CHO 5-HT1E Ga15 NFAT-bla reporter, FRET, antagonist. inhibition, % at 6 µM. 65,000 tested, 0.99% active. AID 571, 2007;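 active means inhibition above a set limit, the mean inhibition across every tested compound plus 3 SD, cut at about 29% in these data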;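 further: signal is the 460 over 535 nm emission ratio of beta-lactamase substrate; 0% = agonist plus DMSO wells and 100% = wells without agonist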
5HT1a ag: human 5-HT1a receptor agonists, primary screen, cell-based, CHO, Ga15 NFAT-bla reporter. 5-hydroxytryptamine receptor 1A (Homo sapiens), P08908. CHO 5-HT1a Ga15 NFAT-bla reporter, FRET ratio; 0% basal, 100% maximal reference agonist. 65,000 tested, 0.56% active. activation, % at 10 µM;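 active means activation above the screen-wide mean activation plus 3 SD, cut at about 19% in these data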;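 further: 0% = DMSO wells and 100% = 5-CT at EC100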
S1P1 ag pot: S1P1 agonists and agonism potentiators, primary screen, cell-based, primary and confirmation screens, CRE-bla reporter | S1P1 CRE-bla cells, forskolin, beta-lactamase FRET, potentiator mode; S1P1 agonist co-added at EC20, 2 nM; 100% = saturating reference agonist, 0% = basal | 56,000 tested, 0.57% active | activation, % at 9.5 µM | Sphingosine 1-phosphate receptor 1 (Homo sapiens), P21453;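 active means activation above a cutoff set at the mean activation of all tested compounds plus 3 SD, cut at about 54% in these data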;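 further: forskolin at 4 µM as EC80 and the EC20 agonist is SEW2871; 100% = SEW2871 at its EC100 plus forskolin at EC80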
5HT1E ag: 5-HT1E receptor agonists, primary screen, cell-based, HTS. 65,000 tested, 0.69% active. activation, % at 6 µM. AID 574, 2007. 5-hydroxytryptamine receptor 1E (Homo sapiens), P28566. CHO 5-HT1E Ga15 NFAT-bla reporter, FRET; 0% DMSO wells, 100% control agonist wells;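 active means activation above a set limit, the screen-wide mean activation plus 3 SD, cut at about 8.5% in these data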;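 further: 100% = positive control agonist at 1 µM giving full maximal response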
* = called active by the depositor; . = not tested or not shown.

SMILES	S1P3 ag	5HT1a antag	5HT1E antag	5HT1a ag	S1P1 ag pot	5HT1E ag
CC(=O)c1c(C)[nH]c(C(=O)OCCCCN2C(=O)c3ccccc3C2=O)c1C	-2	7	15	4	97*	0
O=C(CN(Cc1ccco1)C(=O)CNS(=O)(=O)c1ccc(Cl)cc1)NC1CCCCC1	-1	7	8	-1	19	0
Cc1cccc2cc(CN(CC3CCCO3)C(=O)c3cnccn3)c(=O)[nH]c12 (centres undefined)	-1	8	3	0	-5	1
Cc1cccc(C)c1Nc1nnc(SCC(=O)NCc2ccco2)s1	1	-1	-7	-2	-2	0
O=C(NC1CCCC1)C(c1ccsc1)N(Cc1ccco1)C(=O)Cc1cccs1 (centres undefined)	0	58*	6	-1	3	0
CCOC(=O)c1c(CN2CCN(C)CC2)oc2ccc(OC)cc12	0	-12	-10	0	-16	0
Cc1ccc(-c2nn(C)c(=O)c3ccccc23)cc1S(=O)(=O)N1CCCC1	0	10	36*	0	-50	2
COc1ccc(S(=O)(=O)n2nc(-c3cc(OC)c(OC)c(OC)c3)cc2N)cc1OC	0	-16	-3	0	-50	0
COc1ccc2nc3sc(C(=O)N4CCN(C)CC4)cc3cc2c1	-1	-9	1	0	-22	25*
CCOC(=O)CSc1nc2ccc(N3CCOCC3)cc2c(=O)n1Cc1ccc2c(c1)OCO2	.	12	17	2	.	0
O=C(Oc1c(CN2CCOCC2)cc(Cl)c2cccnc12)c1ccc(F)cc1	-1	17	37*	-1	-8	2
Cc1nn(Cc2ccc(Cl)c(Cl)c2)c(C)c1NC(=O)c1cc(-c2ccco2)on1	-1	38	23	6	96*	0
CC1(C)O[C@@H]2C[C@H]3[C@@H]4C[C@H](F)C5=CC(=O)C=C[C@]5(C)[C@@]4(F)[C@@H](O)C[C@]3(C)[C@]2(C(=O)CO)O1	0	.	-4	1	12	0
CC1=C(C(=O)OCc2ccc3c(c2)OCO3)C(c2ccccc2)NC(=O)N1 (centres undefined)	-1	18	16	2	88*	0
CCn1c2ccccc2c2cc(NC(=O)CSc3nnc(C4CC4)n3Cc3ccco3)ccc21	-1	-20	-4	3	12	0
O=C(CN1CCC(NC(=O)c2ccccc2)CC1)NCc1ccccc1F	-1	3	-5	-2	-6	0
COc1ccc(S(=O)(=O)N(CC(=O)N2CCN(C)CC2)C2CCCCC2)cc1OC	0	-11	-8	-4	6	0
COC(=O)/C=C/S(=O)(=O)c1ccc(NC(C)=O)cc1	-1	82*	67*	-6	42	0
COCCOC(=O)c1[nH]c2c(c1C)C(=O)CC(c1cc(OC)ccc1OC)C2 (centres undefined)	-1	27	22	0	7	0
O=C(CC1Oc2ccccc2NC1=O)NCc1ccccc1 (centres undefined)	-1	-6	2	-2	0	0
O=c1cc(-c2c(F)c(F)c(F)c(F)c2F)oc2c(F)c(F)c(F)c(F)c12	.	99*	102*	-10	.	-2
CC1=C(C)CS(=O)N(S(=O)(=O)c2ccc(Cl)cc2)C1 (centres undefined)	-1	47*	-1	-4	19	0
O=c1oc2c(CN3CCCCCC3)c(O)ccc2cc1-c1nc2ccccc2[nH]1	0	15	30*	-1	26	1
COc1ccc(Cl)cc1S(=O)(=O)N1CCN(Cc2ccc3c(c2)OCO3)CC1	0	-11	-1	3	11	0
c1csc(CCNc2ncnc3sc4c(c23)CCC4)c1	-2	32	16	3	153*	1
SMILES	S1P3 ag	5HT1a antag	5HT1E antag	5HT1a ag	S1P1 ag pot	5HT1E ag
Cc1cc(C(=O)CSc2nnnn2C)c(C)n1-c1cccc(F)c1	3	-13	-3	-1	93*	0
Cc1ccc(N(CC2=NCCN2)c2cccc(O)c2)cc1	-2	.	52*	.	-12	-2
Oc1c(C(Nc2nc3ccccc3s2)c2ccco2)ccc2cccnc12 (centres undefined)	-2	62*	34*	6	5	-1
CCC(C)(C)n1nnnc1C(c1ccccc1F)N1CCC(C(N)=O)CC1 (centres undefined)	0	0	-1	-3	-5	-1
O=C(Nc1cccc(-c2cn3ccsc3n2)c1)c1ccccc1	0	2	4	-1	-9	83*
N#Cc1nc(-c2cccs2)oc1NCCc1ccccc1	-4	.	36*	4	2	-1
O=C(CN(C(=O)CSc1nnc(COc2ccccc2)o1)c1ccc(F)cc1)NC1CCCC1	-1	13	-3	40*	21	0
COc1ccc(S(=O)(=O)N2CCSC2c2ccc(N)cc2)cc1 (centres undefined)	1	-8	-5	-1	-9	0
CCn1c(SCC(=O)Nc2cc(C)on2)nnc1-c1ccncc1	0	1	-6	-3	-24	0
COC(=O)c1cc2ccsc2n1CC(=O)Nc1ccc(N(C)C)cc1	-1	8	-2	-3	13	-1
Cc1cc(Nc2cccc(F)c2)nc(-c2ccccc2O)n1	1	37	31*	-2	3	0
CCCOc1ccccc1C(=O)N(Cc1ccco1)C1CCS(=O)(=O)C1 (centres undefined)	0	-1	-12	0	-4	1
Cc1cc2oc3c(c(=O)c2cc1C)C(c1cccc(Br)c1)N(Cc1ccco1)C3=O (centres undefined)	-2	14	-5	3	3	0
CCCCN(C)CCCNC(=O)CCn1nc(-c2ccccc2)ccc1=O	-1	4	6	-4	-3	22*
COc1ccccc1-c1n[nH]c(=S)n1-c1ccccc1	-1	5	-6	-1	-14	-1
CCc1nnc(NC(=O)CCC(=O)N2CCN(C3CCCCC3)CC2)s1	-1	2	0	0	-10	0
COc1ccc(N2CCN(c3ncnc4c3cnn4-c3ccc(C)cc3C)CC2)cc1	-2	3	-3	-1	15	0
FC(F)(F)c1cccc(N2CCN(Cc3ccoc3)CC2)c1	0	-1	2	15	.	14*
Cc1nn(C)c(C)c1Sc1ccc(Br)cc1	-2	20	4	-3	19	-1

High-throughput results from PubChem.
